# Laboratory results as given in ChEMBL document CHEMBL1649165, “Activity profile in vitro of micafungin against Spanish clinical isolates of common and emerging species of yeasts and molds” (2009).
# *1 amine or outer side, *2 acyl side, *3 side chain or, on linkers, in order; H or OH if unused. Where a SMILES comes first, the peptide text is derived from it. Bridges are numbered along the chain shown (N, C = ends). [ ]: non-standard residue; d: D form. The star is where a group is joined. pTerphenylCO(4''-OnC5H11) = CCCCCOc1ccc(-c2ccc(-c3ccc(C(=O)*)cc3)cc2)cc1; Orn(4R-OH,5R-OH) = O=C([C@H](C[C@@H](O)[C@@H](O)N[*:3])N[*:1])[*:2]; hTyr(3S-OH,4S-OH) = N[C@H](C(=O)O)[C@H](O)[C@@H](O)c1ccc(O)cc1; Pro(3S-OH,4S-Me) = C[C@H]1CN[C@H](C(=O)O)[C@H]1O; Hyp = O=C(O)[C@@H]1C[C@@H](O)CN1
# Assays:
# Format in all cases: functional
# Exophiala dermatitidis = test: Antimicrobial activity against Exophiala dermatitidis by broth microdilution method
# Aspergillus ustus = test: Antimicrobial activity against Aspergillus ustus by broth microdilution method
# Summary of the method: (§1)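 Clinical mould isolates, tested by broth microdilution using the AFST-EUCAST reference method for filamentous fungi. For echinocandins, the endpoint was the minimum effective concentration: the lowest drug concentration giving aberrant hyphal growth, read with an inverted microscope.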
# Ustilago = test: Antimicrobial activity against Ustilago spp by broth microdilution method
# Fusarium oxysporum = test: Antimicrobial activity against Fusarium oxysporum by broth microdilution method; summary of the method: as §1
# Candida orthopsilosis = test: Antimicrobial activity against Candida orthopsilosis by broth microdilution method; conditions: Lodderomyces orthopsilosis
# Summary of the method: (§2)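 Clinical isolates from human patients, tested by broth microdilution using the AFST-EUCAST reference procedure for fermentative yeasts. The MIC was read per that reference method.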
# Pichia kudriavzevii = test: Antimicrobial activity against Candida krusei by broth microdilution method; summary of the method: as §2
# Clavispora lusitaniae = test: Antimicrobial activity against Candida lusitaniae by broth microdilution method; summary of the method: as §2
# [1] = Antimicrobial activity against Hormographiella aspergillata by broth microdilution method; conditions: Coprinopsis cinerea
# Summary of the method: (§3)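 Filamentous fungus clinical isolates tested by the AFST-EUCAST reference broth microdilution method for moulds. For echinocandins, the endpoint was the minimum effective concentration: the lowest drug concentration giving aberrant hyphal growth, read with an inverted microscope.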
# Rhodotorula glutinis = test: Antimicrobial activity against Rhodotorula glutinis by broth microdilution method
# Summary of the method: (§4)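 Nonfermentative yeast clinical isolates (Rhodotorula, Trichosporon) tested by broth microdilution. The EUCAST yeast recommendations were followed strictly, with one minor modification to improve growth. MIC was read as the endpoint.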
# Phialemonium curvatum = test: Antimicrobial activity against Phialemonium curvatum by broth microdilution method; conditions: Thyridium curvatum; summary of the method: as §3
# Exophiala jeanselmei = test: Antimicrobial activity against Exophiala jeanselmei by broth microdilution method
# Geotrichum candidum = test: Antimicrobial activity against Galactomyces geotrichum by broth microdilution method
# Aspergillus glaucus = test: Antimicrobial activity against Aspergillus glaucus by broth microdilution method; summary of the method: as §1
# [2] = tested on: Cladophialophora bantiana; test: Antimicrobial activity against Cladophialophora bantiana by broth microdilution method; summary of the method: as §1
# [3] = tested on: Kazachstania pintolopesii; test: Antimicrobial activity against Candida pintolopesii by broth microdilution method; conditions: Arxiozyma pintolopesii; summary of the method: as §2
# Lewia infectoria = test: Antimicrobial activity against Alternaria infectoria by broth microdilution method; summary of the method: as §1
# [4] = tested on: Meyerozyma guilliermondii; test: Antimicrobial activity against Candida guilliermondii by broth microdilution method; summary of the method: as §2
# Beauveria bassiana = test: Antimicrobial activity against Beauveria bassiana by broth microdilution method; summary of the method: as §1
# Trichosporon ovoides = test: Antimicrobial activity against Trichosporon ovoides by broth microdilution method; summary of the method: as §4
# [5] = Antimicrobial activity against Rhizopus microsporus by broth microdilution method; summary of the method: as §3
# Rhodotorula mucilaginosa = test: Antimicrobial activity against Rhodotorula mucilaginosa by broth microdilution method; summary of the method: as §4
# Fusarium equiseti = test: Antimicrobial activity against Fusarium equiseti by broth microdilution method; summary of the method: as §1
# [6] = tested on: Cryptococcus deneoformans; test: Antimicrobial activity against Cryptococcus neoformans var. neoformans by broth microdilution method
# Summary of the method: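 Clinical isolates of nonfermentative yeasts, tested by broth microdilution following EUCAST recommendations. The only change from that method was a minor modification to improve growth.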
# Lomentospora prolificans = test: Antimicrobial activity against Scedosporium prolificans by broth microdilution method; summary of the method: as §3
# Candida parapsilosis = test: Antimicrobial activity against Candida parapsilosis by broth microdilution method; conditions: Lodderomyces parapsilosis; summary of the method: as §2
# Rhizomucor = test: Antimicrobial activity against Rhizomucor spp.by broth microdilution method; summary of the method: as §3
# Debaryomyces hansenii = test: Antimicrobial activity against Candida famata by broth microdilution method; summary of the method: as §2
# Trichosporon inkin = test: Antimicrobial activity against Trichosporon inkin by broth microdilution method; summary of the method: as §4
# Cladosporium = test: Antimicrobial activity against Cladosporium spp. by broth microdilution method; summary of the method: as §1
# Aspergillus nidulans = test: Antimicrobial activity against Aspergillus nidulans by broth microdilution method; summary of the method: as §1
# [7] = tested on: Cunninghamella bertholletiae; test: Antimicrobial activity against Cunninghamella bertholletiae by broth microdilution method; summary of the method: as §1
# [8] = tested on: Scopulariopsis brevicaulis; test: Antimicrobial activity against Scopulariopsis brevicaulis by broth microdilution method; summary of the method: as §3
# Fusarium solani = test: Antimicrobial activity against Fusarium solani by broth microdilution method; summary of the method: as §3
# Saksenaea vasiformis = test: Antimicrobial activity against Saksenaea vasiformis by broth microdilution method; summary of the method: as §3
# Candida metapsilosis = test: Antimicrobial activity against Candida metapsilosis by broth microdilution method; conditions: Lodderomyces metapsilosis; summary of the method: as §2
# Aspergillus versicolor = test: Antimicrobial activity against Aspergillus versicolor by broth microdilution method; summary of the method: as §1
# Lichtheimia corymbifera = test: Antimicrobial activity against Mycocladus corymbiferus by broth microdilution method; summary of the method: as §3
# Rhizopus arrhizus = test: Antimicrobial activity against Rhizopus oryzae by broth microdilution method; summary of the method: as §3
# Aureobasidium pullulans = test: Antimicrobial activity against Aureobasidium pullulans by broth microdilution method
# Hortaea werneckii = test: Antimicrobial activity against Hortaea werneckii by broth microdilution method
# Neurospora sitophila = test: Antimicrobial activity against Chrysonilia sitophila by broth microdilution method; summary of the method: as §1
smiles,measurement,setting,value
"CCCCCOc1ccc(-c2ccc(-c3ccc(C(=O)N[C@H]4C[C@@H](O)[C@@H](O)NC(=O)[C@@H]5[C@@H](O)[C@@H](C)CN5C(=O)[C@H]([C@@H](C)O)NC(=O)[C@H]([C@H](O)[C@@H](O)c5ccc(O)cc5)NC(=O)[C@@H]5C[C@@H](O)CN5C(=O)[C@H]([C@@H](C)O)NC4=O)cc3)cc2)cc1 [ANIDULAFUNGIN] ({pTerphenylCO(4''-OnC5H11)}-[Orn(4R-OH,5R-OH)]T[Hyp][hTyr(3S-OH,4S-OH)]T[Pro(3S-OH,4S-Me)]; lactam 1-C)",MIC50,Exophiala dermatitidis,0.03 µg/mL
same,MIC90,Exophiala dermatitidis,0.06 µg/mL
same,MIC50,Aspergillus ustus,0.06 µg/mL
same,MIC90,Aspergillus ustus,0.25 µg/mL
same,MIC50,Ustilago,> 16 µg/mL
same,MIC90,Ustilago,> 16 µg/mL
same,MIC50,Fusarium oxysporum,> 16 µg/mL
same,MIC90,Fusarium oxysporum,> 16 µg/mL
same,MIC50,Candida orthopsilosis,0.06 µg/mL
same,MIC90,Candida orthopsilosis,0.25 µg/mL
same,MIC50,Pichia kudriavzevii,0.03 µg/mL
same,MIC90,Pichia kudriavzevii,0.06 µg/mL
same,MIC50,Clavispora lusitaniae,0.03 µg/mL
same,MIC90,Clavispora lusitaniae,0.12 µg/mL
same,MIC50,[1],> 16 µg/mL
same,MIC90,[1],> 16 µg/mL
same,MIC50,Rhodotorula glutinis,> 16 µg/mL
same,MIC90,Rhodotorula glutinis,> 16 µg/mL
same,MIC50,Phialemonium curvatum,> 16 µg/mL
same,MIC90,Phialemonium curvatum,> 16 µg/mL
same,MIC50,Exophiala jeanselmei,0.03 µg/mL
same,MIC90,Exophiala jeanselmei,0.06 µg/mL
same,MIC50,Geotrichum candidum,> 16 µg/mL
same,MIC90,Geotrichum candidum,> 16 µg/mL
same,MIC50,Aspergillus glaucus,0.06 µg/mL
same,MIC90,Aspergillus glaucus,0.25 µg/mL
same,MIC50,[2],0.03 µg/mL
same,MIC90,[2],0.06 µg/mL
same,MIC50,[3],0.06 µg/mL
same,MIC90,[3],0.25 µg/mL
same,MIC50,Lewia infectoria,2 µg/mL
same,MIC90,Lewia infectoria,> 16 µg/mL
same,MIC50,[4],1 µg/mL
same,MIC90,[4],8 µg/mL
same,MIC50,Beauveria bassiana,> 16 µg/mL
same,MIC90,Beauveria bassiana,> 16 µg/mL
same,MIC50,Trichosporon ovoides,> 16 µg/mL
same,MIC90,Trichosporon ovoides,> 16 µg/mL
same,MIC50,[5],> 16 µg/mL
same,MIC90,[5],> 16 µg/mL
same,MIC50,Rhodotorula mucilaginosa,> 16 µg/mL
same,MIC90,Rhodotorula mucilaginosa,> 16 µg/mL
same,MIC50,Fusarium equiseti,> 16 µg/mL
same,MIC90,Fusarium equiseti,> 16 µg/mL
same,MIC50,[6],> 16 µg/mL
same,MIC90,[6],> 16 µg/mL
same,MIC50,Lomentospora prolificans,4 µg/mL
same,MIC90,Lomentospora prolificans,> 16 µg/mL
same,MIC50,Candida parapsilosis,1 µg/mL
same,MIC90,Candida parapsilosis,2 µg/mL
same,MIC50,Rhizomucor,> 16 µg/mL
same,MIC90,Rhizomucor,> 16 µg/mL
same,MIC50,Debaryomyces hansenii,0.06 µg/mL
same,MIC90,Debaryomyces hansenii,0.25 µg/mL
same,MIC50,Trichosporon inkin,> 16 µg/mL
same,MIC90,Trichosporon inkin,> 16 µg/mL
same,MIC50,Cladosporium,0.03 µg/mL
same,MIC90,Cladosporium,0.06 µg/mL
same,MIC50,Aspergillus nidulans,0.03 µg/mL
same,MIC90,Aspergillus nidulans,0.25 µg/mL
same,MIC50,[7],> 16 µg/mL
same,MIC90,[7],> 16 µg/mL
same,MIC50,[8],> 16 µg/mL
same,MIC90,[8],> 16 µg/mL
same,MIC50,Fusarium solani,> 16 µg/mL
same,MIC90,Fusarium solani,> 16 µg/mL
same,MIC50,Saksenaea vasiformis,> 16 µg/mL
same,MIC90,Saksenaea vasiformis,> 16 µg/mL
same,MIC50,Candida metapsilosis,0.06 µg/mL
same,MIC90,Candida metapsilosis,0.25 µg/mL
same,MIC50,Aspergillus versicolor,0.03 µg/mL
same,MIC90,Aspergillus versicolor,0.03 µg/mL
same,MIC50,Lichtheimia corymbifera,> 16 µg/mL
same,MIC90,Lichtheimia corymbifera,> 16 µg/mL
same,MIC50,Rhizopus arrhizus,> 16 µg/mL
same,MIC90,Rhizopus arrhizus,> 16 µg/mL
same,MIC50,Aureobasidium pullulans,0.03 µg/mL
same,MIC90,Aureobasidium pullulans,0.06 µg/mL
same,MIC50,Hortaea werneckii,0.03 µg/mL
same,MIC90,Hortaea werneckii,0.06 µg/mL
same,MIC50,Neurospora sitophila,> 16 µg/mL
same,MIC90,Neurospora sitophila,> 16 µg/mL
